Compound activity (PubChem BioAssay)
The entries come from a sample that favours hits as a whole.
KDM4C inh: inhibitors of human demethylase GASC-1 KDM4C. Q9H3R0. GST-KDM4C 2-372, H3K9me3 peptide, LANCE TR-FRET. inhibition, % at 12.5 µM. 0.15% of 96,000 active. AID 720574;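 active = mean replicate inhibition above about 25%, with at least 55% of replicates also reaching it, limit read from the data, passing the limit was not always enough; inconclusive = only one of those two conditions met; inactive = neither condition met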
Target sequence (Q9H3R0 2-372 limits assumed): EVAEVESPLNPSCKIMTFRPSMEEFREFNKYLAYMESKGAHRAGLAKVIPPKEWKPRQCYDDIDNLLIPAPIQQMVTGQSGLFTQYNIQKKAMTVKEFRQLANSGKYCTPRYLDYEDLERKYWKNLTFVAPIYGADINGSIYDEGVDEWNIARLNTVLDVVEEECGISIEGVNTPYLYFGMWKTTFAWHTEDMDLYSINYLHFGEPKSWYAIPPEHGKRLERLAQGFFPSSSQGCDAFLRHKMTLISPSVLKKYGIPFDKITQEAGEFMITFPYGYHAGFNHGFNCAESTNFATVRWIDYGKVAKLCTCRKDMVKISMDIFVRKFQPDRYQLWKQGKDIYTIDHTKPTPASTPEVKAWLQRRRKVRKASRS
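reagent = H3K9me3 peptide substrate, Fe(II), 2-oxoglutarate | system = GST-tagged GASC-1 (JMJD2C) catalytic fragment, aa 2-372 | amount = enzyme final amount 10 nM | read-out = Fall in 671/618 emission ratio as inhibition | medium = HEPES buffer, pH 7.5, plus ascorbate | schedule = 30 min reaction, 60 min detection, RT | measured by = LANCE TR-FRET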
IDH1 R132H inh: blocks human IDH1 R132H reductase activity. 0.18% of 70,000 active. diaphorase/resazurin fluorescence, 60 min. inhibition, % at 10 µM. O75874; in the data active = inhibition above about 34%; inconclusive = no clear call, values can overlap the other calls; inactive = below about 11%
Target sequence (O75874 whole entry R132H): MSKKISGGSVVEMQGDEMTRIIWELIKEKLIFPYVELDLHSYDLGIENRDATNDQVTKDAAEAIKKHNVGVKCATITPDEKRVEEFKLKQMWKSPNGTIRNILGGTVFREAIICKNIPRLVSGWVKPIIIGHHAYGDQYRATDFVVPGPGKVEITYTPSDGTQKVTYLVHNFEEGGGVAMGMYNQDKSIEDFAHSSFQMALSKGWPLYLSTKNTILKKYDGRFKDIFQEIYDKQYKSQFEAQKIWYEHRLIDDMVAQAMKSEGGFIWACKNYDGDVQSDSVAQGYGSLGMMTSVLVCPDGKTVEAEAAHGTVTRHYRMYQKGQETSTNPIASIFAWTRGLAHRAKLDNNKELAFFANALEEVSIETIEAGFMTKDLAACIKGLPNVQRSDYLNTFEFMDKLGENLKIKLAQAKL
T cruzi growth-1: T. cruzi proliferation inhibition; T. cruzi beta-gal in NIH3T3, GalScreen luminescence, 90 h; inhibition, % at 8.34 µM; 5.9% of 77,000 active;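 active = mean inhibition above about 93%, with at least 55% of replicates each passing it, limit read from the data, passing the limit was not always enough; inconclusive = only one of those two conditions holds; inactive = neither condition holds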
T cruzi growth-2: Trypanosoma cruzi proliferation inhibition | 72% of 5,600 active | T. cruzi beta-gal in NIH3T3, GalScreen luminescence, 90 h | shares compounds with T cruzi growth-1 | inhibition, % at 8.35 µM | AID 651739;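 active = mean replicate inhibition above about 95% and at least 55% of replicates individually reaching it, limit read from the data; inconclusive = only one of the two criteria is met; inactive = neither criterion is met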
T cruzi growth-3: blocks T. cruzi growth in NIH3T3 host cells | shares compounds with T cruzi growth-1 | inhibition, % at 2.09 µM | T. cruzi beta-gal in NIH3T3, GalScreen luminescence, 90 h | 21% of 5,600 active;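 active = mean inhibition above about 95%, with at least 55% of replicates also reaching it, limit read from the data; inconclusive = meets just one of the two conditions; inactive = meets neither condition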
NIH3T3 tox: kills mouse NIH/3T3 fibroblasts. shares compounds with T cruzi growth-1. NIH/3T3 viability, CellTiter-Glo ATP luminescence, 90 h. cytotoxicity (signal decrease), % at 8.35 µM. 14% of 5,600 active. AID 651742;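 active = mean signal decrease across replicates above about 35% based on untreated-well scatter, with enough replicates individually passing, limit read from the data; inconclusive = no rule stated though some were filed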
3T3 cytotox 2: kills mouse NIH/3T3 fibroblasts. 56% of 5,600 active. NIH/3T3 viability, CellTiter-Glo ATP luminescence, 90 h. AID 651744. shares compounds with T cruzi growth-1. inhibition, % at 24.9 µM;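 active = mean loss of cell viability signal at or above a set limit, and enough replicates individually reaching it; inconclusive = meets only the mean limit or only the replicate share; inactive = meets neither condition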
Numbers stand for hits; 0 = inactive; ? = inconclusive; - = no result given; ! = a repeat was not active.

SMILES | KDM4C inh | IDH1 R132H inh | T cruzi growth-1 | T cruzi growth-2 | T cruzi growth-3 | NIH3T3 tox | 3T3 cytotox 2
O=C(NCC[C@H]1CC[C@H](NS(=O)(=O)c2ccc(Cl)cc2)[C@H](CO)O1)c1ccc2c(c1)OCO2 | 0 | 0 | 0 | - | - | - | -
C[C@H]1CN([C@@H](C)CO)C(=O)c2cc(NC(=O)Nc3cccc4ccccc34)ccc2O[C@H]1CN(C)Cc1ccc(C(F)(F)F)cc1 | 0 | 0 | 0 | - | - | - | -
C[C@H](CO)N1C[C@H](C)[C@H](CN(C)Cc2ccc(-c3ccccc3)cc2)Oc2ccc(NS(=O)(=O)c3ccc(Cl)cc3)cc2C1=O | 0 | 0 | 112 | 104 | 0 | 0 | 103
COc1cccc(CNC(=O)C[C@H]2CC[C@H](NC(=O)C3CCOCC3)[C@H](CO)O2)c1 | 0 | 0 | 0 | - | - | - | -
C[C@H]1CCCCO[C@@H](CN(C)C(=O)Cc2ccccc2)[C@@H](C)CN([C@@H](C)CO)C(=O)c2cc(NS(=O)(=O)c3ccc(Cl)cc3)ccc2O1 | 0 | - | 101 | 109 | 0 | 0 | 0
COc1ccc(S(=O)(=O)N(C)C[C@H]2Oc3c(NC(=O)c4nc5ccccc5s4)cccc3C(=O)N([C@H](C)CO)C[C@H]2C)cc1 | 0 | 0 | 0 | - | - | - | -
C[C@@H](O)C#Cc1ccc([C@H]2[C@H](CO)N3CCCCN(S(=O)(=O)Cc4ccccc4)C[C@@H]23)cc1 | 0 | - | 0 | - | - | - | -
COc1ccc(CN(C)C[C@@H]2Oc3c(NC(=O)Nc4ccc(OC)cc4)cccc3C(=O)N([C@H](C)CO)C[C@H]2C)cc1 | 0 | 0 | 0 | - | - | - | -
COc1ccc(NC(=O)N(C)C[C@@H]2Oc3c(NC(=O)c4ccncc4)cccc3C(=O)N([C@@H](C)CO)C[C@H]2C)cc1 | 0 | - | 0 | - | - | - | -
Cc1ccc(S(=O)(=O)N(C)C[C@@H]2Oc3cc(-c4cccc(F)c4)ccc3S(=O)(=O)N([C@@H](C)CO)C[C@@H]2C)cc1 | 0 | 0 | 121 | 100 | ? | 0 | 37
C[C@@H]1CCCCO[C@H](CN(C)C(=O)c2ccccc2)[C@H](C)CN([C@@H](C)CO)C(=O)c2cc(NS(=O)(=O)c3ccc(Cl)cc3)ccc2O1 | 0 | 0 | 0 | - | - | - | -
C/C=C/c1cnc2c(c1)C(=O)N([C@@H](C)CO)C[C@@H](C)[C@@H](CN(C)S(=O)(=O)c1ccc(F)cc1)O2 | 0 | 0 | 0 | - | - | - | -
O=C(Nc1ccc2c(c1)[C@H]1C[C@H](CC(=O)N3CCCCC3)O[C@H](CO)[C@H]1O2)c1ccc2c(c1)OCO2 | 0 | 0 | 0 | - | - | - | -
COc1ccc(C#Cc2ccc3c(c2)[C@H]2[C@H](CCN2C(=O)c2ccncc2)[C@@H](CO)N3)cc1 | 0 | - | - | - | - | - | -
Cc1ccc(-c2ccc3c(c2)O[C@@H](CN(C)Cc2ccncc2)[C@@H](C)CN([C@@H](C)CO)S3(=O)=O)cc1 | 0 | 0 | 120.2 | 0 | 0 | 63.8 | 90.3
COc1ccc(S(=O)(=O)N(C)C[C@@H]2Oc3ccc(NS(=O)(=O)c4ccc(F)cc4)cc3CC(=O)N([C@H](C)CO)C[C@@H]2C)cc1 | 0 | - | 0 | - | - | - | -
C[C@@H](O)C#Cc1ccc([C@H]2[C@@H](CO)N3CCCCN(C(=O)c4ccc(F)cc4)C[C@@H]23)cc1 | 0 | - | 103 | 0 | 0 | 0 | 0
COc1ccccc1-c1ccc2c(c1)O[C@H](CN(C)S(=O)(=O)c1ccc(C)cc1)[C@H](C)CN([C@@H](C)CO)S2(=O)=O | 0 | - | 128 | 104 | ? | ? | 58
Cc1sc(NC(=O)COc2ccc(-c3ccccc3)cc2)c(C(N)=O)c1C | - | 0 | - | - | - | - | -
Cc1ccc(S(=O)(=O)Nc2ccc3c(c2)C(=O)N([C@@H](C)CO)C[C@@H](C)[C@H](CN(C)C(=O)c2ccccc2)OCCCC[C@H](C)O3)cc1 | 0 | 0 | 0 | - | - | - | -
CCn1c(SCC(=O)Nc2ccc(F)cc2)nnc1-c1ccc(Cl)cc1Cl | - | 0 | - | - | - | - | -
COc1ccc(S(=O)(=O)Nc2ccc3c(c2)C(=O)N([C@@H](C)CO)C[C@@H](C)[C@H](CN(C)Cc2ccc(Cl)c(Cl)c2)O3)cc1 | 0 | 0 | 121 | 96 | 0 | 40 | 105
OC[C@@H]1[C@H](c2ccc(Br)cc2)[C@H]2CN(Cc3ccccn3)CCCCN12 | 0 | - | 97 | 99 | 0 | 0 | 0
Cc1noc(C)c1S(=O)(=O)N(C)C[C@H]1OCCCC[C@@H](C)Oc2ccc(NS(=O)(=O)c3ccc(F)cc3)cc2C(=O)N([C@H](C)CO)C[C@@H]1C | 0 | 0 | 0 | - | - | - | -
NCC[C@@H]1CC[C@@H](NS(=O)(=O)c2ccc(Cl)cc2)[C@@H](CO)O1 | 0 | 0 | 0 | - | - | - | -
SMILES | KDM4C inh | IDH1 R132H inh | T cruzi growth-1 | T cruzi growth-2 | T cruzi growth-3 | NIH3T3 tox | 3T3 cytotox 2
CCCC#Cc1ccc2c(c1)O[C@H](CN(C)C(=O)c1ccccc1)[C@H](C)CN([C@H](C)CO)S2(=O)=O | 0 | 0 | 98 | 107 | 0 | 0 | 58
Cc1noc(C)c1S(=O)(=O)N(C)C[C@@H]1OCCCC[C@@H](C)Oc2ccc(NS(=O)(=O)c3ccc(Cl)cc3)cc2C(=O)N([C@@H](C)CO)C[C@H]1C | 0 | 0 | 0 | - | - | - | -
C/C=C/c1ccc([C@H]2[C@@H](C#N)N(c3ncc(CC)s3)[C@@H]2CO)cc1 | - | - | 99.4 | 102.0 | 0 | 0 | 0
CC(C)(O)C#Cc1ccccc1C(=O)NC(Cc1c[nH]c2ccccc12)C(=O)O (stereo not given) | - | 0 | - | - | - | - | -
Cc1cccc(-c2ccc([C@H]3[C@@H](CO)N4CCCCN(CCC(F)(F)F)C[C@H]34)cc2)c1 | 0 | - | 105.3 | 100.4 | 101.7 | 0 | 105.1
Cc1ccc(S(=O)(=O)N(C)C[C@H]2OCCCC[C@H](C)Oc3ccc(NC(=O)Nc4ccccc4)cc3C(=O)N([C@H](C)CO)C[C@H]2C)cc1 | 0 | - | ? | 111 | 0 | 0 | 0
O=C(CC1CC1)Nc1ccc2c(c1)[C@H]1C[C@@H](CC(=O)N3CCCCC3)O[C@@H](CO)[C@H]1O2 | 0 | 0 | 0 | - | - | - | -
O=C(c1cccc(F)c1)N1CCCCN2[C@H](C1)[C@@H](c1ccc(-c3cncnc3)cc1)[C@@H]2CO | 0 | - | 0 | - | - | - | -
CO[C@@H](CN(C)S(=O)(=O)c1ccc(Cl)cc1)[C@@H](C)CN(Cc1ccccc1Cl)[C@H](C)CO | 0 | 0 | ? | 101 | 0 | 0 | 99
O=C(Nc1ccccc1)N[C@H]1CC[C@@H](CCNS(=O)(=O)c2cccc(F)c2)O[C@H]1CO | 0 | 0 | 0 | - | - | - | -
C[C@@H]1CN([C@@H](C)CO)C(=O)c2cc(NC(=O)Nc3ccc(C(F)(F)F)cc3)ccc2O[C@@H](C)CCCCO[C@@H]1CN(C)C(=O)Nc1ccccc1 | 0 | - | - | - | - | - | -
COCC#Cc1ccc2c(c1)O[C@@H](CN(C)S(=O)(=O)c1cccc(F)c1)[C@@H](C)CN([C@@H](C)CO)S2(=O)=O | 0 | 0 | 0 | - | - | - | -
COCC(=O)N(C)C[C@@H]1Oc2cc(-c3ccncc3)ccc2S(=O)(=O)N([C@@H](C)CO)C[C@@H]1C | 0 | 0 | 0 | - | - | - | -
Cc1noc(C)c1S(=O)(=O)N(C)C[C@@H]1OCCCC[C@@H](C)Oc2ccc(NS(=O)(=O)c3ccc(Cl)cc3)cc2C(=O)N([C@H](C)CO)C[C@@H]1C | 0 | - | 0 | - | - | - | -
Cn1c(-c2cc(Br)cs2)nc(=O)c2cc(Cl)ccc21 | - | 0 | - | - | - | - | -
CO[C@@H]1CN(C)C(=O)c2ccc(NS(=O)(=O)c3cccc(C)c3)cc2OC[C@@H](C)N(Cc2cc(F)ccc2F)C[C@H]1C | 0 | 0 | 98 | 106 | 0 | 0 | 0
